MIC, Activity and IC50 data for nine compounds are collected here from ChEMBL document CHEMBL1687861, “Comazaphilones A-F, azaphilone derivatives from the marine sediment-derived fungus Penicillium commune QSD-17” (J Nat Prod, 2011).

In brackets after ≈: the same amount, converted by molar mass. Activity calls are given as the source filed them.

In general, MIC refers to the smallest concentration in the dilution series that meets the test's criterion for growth inhibition. Read a high MIC as a less susceptible organism. The term IC50 denotes the concentration that inhibits the measured activity by half. The low end stands for inhibition by little substance, the high end for a need for much substance.

For test [1], the system named is Bacillus subtilis. The experiment in a line: Antimicrobial activity against Bacillus subtilis after 18 hrs by broth microdilution method. It counts as functional. The procedure, abridged:
(§1)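 Broth microdilution MIC; inoculum 5 × 10^5 cfu/mL; compounds tested over 1024-1 μg/mL; plates incubated 18 h at 35 °C in ambient air; MIC taken as the read-out after incubation.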
Background: Dilution methods test growth across graded concentrations, often in twofold steps.

In test [2] the test system is Pseudomonas fluorescens. Briefly: Antimicrobial activity against Pseudomonas fluorescens after 18 hrs by broth microdilution method. Type of test: functional. The procedure, abridged: as §1
Test [3] relates to Pseudomonas aeruginosa. Briefly: Antimicrobial activity against Pseudomonas aeruginosa after 18 hrs by broth microdilution method. It counts as functional. In outline: as §1
Test [4] has as its system Staphylococcus aureus. Briefly: Antimicrobial activity against methicillin-resistant Staphylococcus aureus after 18 hrs by broth microdilution method. Type of test: functional. In outline: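 Broth microdilution MIC. Inoculum 5 × 10^5 cfu/mL. Concentration range 1024-1 μg/mL. Plates incubated 18 h at 35 °C in ambient air. The MIC was read at the end of incubation.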
The subject of test [5] is MCF7. Briefly: Cytotoxicity against human MCF7 cells. It counts as functional, cell-based.
In test [6] the test system is HepG2. The experiment in a line: Cytotoxicity against human HepG2 cells. It counts as functional, cell-based.
The subject of test [7] is DU-145. Briefly: Cytotoxicity against human DU145 cells. Type of test: functional, cell-based.
In test [8] the test system is SMMC-7721. The experiment in a line: Cytotoxicity against human SMMC7721 cells. Type of test: functional, cell-based.
The subject of test [9] is HeLa. The experiment in a line: Cytotoxicity against human HeLa cells. It counts as functional, cell-based.
The test system of test [10] is NCI-H460. The experiment in a line: Cytotoxicity against human NCI-H460 cells. Type of test: functional, cell-based.
In test [11] the test system is Candida albicans. Briefly: Antimicrobial activity against Candida albicans after 18 hrs by broth microdilution method. Type of test: functional. The procedure, abridged:
as §1

The subject of test [12] is SW1990. Briefly: Cytotoxicity against human SW1990 cells. Type of test: functional, cell-based.

As to `CC1(C)S[C@@H]2[C@H](NC(=O)[C@H](N)c3ccccc3)C(=O)N2[C@H]1C(=O)O` [AMPICILLIN], the minimum inhibitory concentration (MIC) in [1] is 4 µg/mL (≈ 11.4 µM); in [2], 4 µg/mL (≈ 11.4 µM); in [3], 2 µg/mL (≈ 5.72 µM); in test [4], 8 µg/mL (≈ 22.9 µM).

Consider `CCCC1=CC2=C(CO1)C(=O)[C@](C)(OC(=O)c1c(C)cc(O)cc1OC)[C@H](O)C2` [COMAZAPHILONE A], for which the MIC in test [1], in [2], in [3], in test [4] and in test [11] was greater than 256 µg/mL in each case. Also, the outcome in test [5], in test [6], in test [7], in test [8], in test [9] and in [10] was inactive.

Turning to `CCCC1=CC2=C(CO1)C(=O)[C@](C)(OC(=O)c1c(C)cc(O)c(O)c1OC)[C@H](O)C2` [COMAZAPHILONE B], the MIC in [1] was 64 µg/mL (≈ 153 µM); in test [2], 128 µg/mL (≈ 306 µM); in test [3], greater than 256 µg/mL; in [4], 128 µg/mL (≈ 306 µM); in [11], greater than 256 µg/mL. Further, the outcome in test [5], in test [6], in test [7], in [8], in test [9] and in [10] was inactive.

With `C/C=C/C1=CC2=C(CO1)C(=O)[C@](C)(OC(=O)c1c(C)cc(O)c(O)c1OC)[C@H](O)C2` [COMAZAPHILONE C], the MIC was 32 µg/mL (≈ 76.8 µM) in test [1]; 64 µg/mL (≈ 154 µM) in test [2]; greater than 256 µg/mL in test [3]; 16 µg/mL (≈ 38.4 µM) in [4]; greater than 256 µg/mL in test [11]. In addition, the result in [5], in [6], in test [7], in [8], in test [9] and in [10] was inactive.

On to `C/C=C/C1=CC2=C(CO1)C(=O)[C@](C)(O)[C@H](OC(=O)c1c(C)cc(O)cc1O)C2` [COMAZAPHILONE D], for which the MIC in test [1] was greater than 256 µg/mL; in test [2], 16 µg/mL (≈ 41.4 µM); in test [3], greater than 256 µg/mL; in test [4], 32 µg/mL (≈ 82.8 µM); in test [11], greater than 256 µg/mL. The compound further yielded an IC50 in [12] of 51 µM.

Take `C/C=C/C1=CC2=C(CO1)C(=O)[C@](C)(O)[C@H](OC(=O)c1c(C)cc(O)c(O)c1OC)C2` [COMAZAPHILONE E]: the minimal inhibitory concentration (MIC) in test [1] was 16 µg/mL (≈ 38.4 µM); in test [2], 32 µg/mL (≈ 76.8 µM); in [3], greater than 256 µg/mL; in [4], greater than 256 µg/mL; in test [11], greater than 256 µg/mL. The compound further yielded a concentration for half-maximal inhibition (IC50) in test [12] of 26 µM.

Regarding `CCCC1=CC2=C(CO1)C(=O)[C@](C)(O)[C@H](OC(=O)c1c(C)cc(O)c(O)c1OC)C2` [COMAZAPHILONE F], the MIC in test [1] is 128 µg/mL (≈ 306 µM); in test [2], 64 µg/mL (≈ 153 µM); in [3] it was greater than 256 µg/mL; in test [4] it was 128 µg/mL (≈ 306 µM); in test [11], greater than 256 µg/mL. For the same compound, in [12], half-maximal inhibition (IC50) required 53 µM.

`O=c1[nH]cc(F)c(=O)[nH]1` [FLUOROURACIL] had a half-maximal inhibitory concentration (IC50) in [12] of 120 µM.

In test [11], NYSTATIN gave an MIC of 2 µM.
